The source made the active and inactive calls. No cut-off for these calls is given here.
Assays:
[1] = tested on: Mus musculus; test: Effect on serum triglyceride level in high fat diet-induced obese C57BL/6J mouse model at 20 mg/kg, po for 6 weeks (reference value: 40.96 +/- 4.592 mg/dl); type: functional
[2] = tested on: Mus musculus; test: Anti-obesity activity in high fat diet-induced obese C57BL/6J mouse model assessed as fasting glucose level at 20 mg/kg, po for 6 weeks (reference value: 93.17 +/- 5.793 mg/dL); type: functional
Outline: (§1)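 Male C57BL/6J mice, 5-6 weeks old, 22-25 g, fed 60% fat diet to induce obesity. Dosed orally once at 20 mg/kg for six weeks; drug dissolved in DMSO, then mixed into 5% gum acacia in normal saline (working DMSO <5%). Controls were vehicle-treated HFD mice. Body weight was tracked, and fasting glucose was read by glucose meter after a 16 h fast; n=4-6.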

[3] = tested on: Mus musculus; test: Effect on total cholesterol level in high fat diet-induced obese C57BL/6J mouse model at 20 mg/kg, po for 6 weeks (reference value: 120.8 +/- 7.206 mg/dl); type: functional
[4] = tested on: Mus musculus; test: Anti-obesity activity in high fat diet-induced obese C57BL/6J mouse model assessed as fat mass at 20 mg/kg, po for 6 weeks by NMR-MRI analysis (reference value: 16.52 +/- 1.154 g); type: functional
[5] = tested on: Mus musculus; test: Effect on HDL cholesterol level in high fat diet-induced obese C57BL/6J mouse model at 20 mg/kg, po for 6 weeks (reference value: 57.8 +/- 3.385 mg/dl); type: functional
[6] = tested on: Mus musculus; test: Anti-obesity activity in high fat diet-induced obese C57BL/6J mouse model assessed as plasma leptin level at 20 mg/kg, po for 6 weeks (reference value: 1751 +/- 325.4 pg/mg); type: functional
[7] = tested on: Mus musculus; test: Anti-obesity activity in high fat diet-induced obese C57BL/6J mouse model assessed as reduction in body weight gain at 20 mg/kg, po for 6 weeks; type: functional, organism-based; outline: as §1
[8] = tested on: Mus musculus; test: Antiobesity activity in high fat diet-induced obese C57BL/6J mouse model assessed as improvement in glucose tolerance at 20 mg/kg, po measured post glucose challenge by intraperitoneal glucose tolerance test; type: functional, organism-based
Outline: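 After six weeks of oral dosing (20 mg/kg) in HFD obese C57BL/6J mice, animals were fasted 16 h and baseline glucose was taken from the tail tip. Glucose 2 g/kg was given i.p., and blood glucose was measured at 15, 30, 60, 90 and 120 min. Mean ± SEM, 4-5 mice/group.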

[9] = tested on: Mus musculus; test: Anti-obesity activity in high fat diet-induced obese C57BL/6J mouse model assessed as lean mass at 20 mg/kg, po for 6 weeks by NMR-MRI analysis (reference value: 25.58 +/- 0.6789 g); type: functional
[10] = tested on: Mus musculus; test: Effect on LDL cholesterol level in high fat diet-induced obese C57BL/6J mouse model at 20 mg/kg, po for 6 weeks (reference value: 11.56 +/- 1.587 mg/dl); type: functional
[11] = tested on: Mus musculus; test: Anti-obesity activity in high fat diet-induced obese C57BL/6J mouse model assessed as reduction in body weight at 20 mg/kg, po for 6 weeks; type: functional; outline: as §1
[12] = tested on: Mus musculus; test: Anti-obesity activity in high fat diet-induced obese C57BL/6J mouse model assessed as decrease in fat mass at 10 mg/kg, po for 6 weeks by NMR-MRI analysis; type: functional, organism-based
Outline: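 Male C57BL/6J mice, 5-6 weeks old (22-25 g), made obese on a 60% fat diet. Dosed orally for six weeks, dissolved in DMSO then mixed into 5% gum acacia in normal saline (working DMSO <5%), against HFD vehicle-treated mice. Total body fat compared at end of treatment, n=4-5/group, by one-way ANOVA with Newman-Keuls test.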

[13] = tested on: Mus musculus; test: Anti-obesity activity in high fat diet-induced obese C57BL/6J mouse model assessed as reduction in body weight gain at 10 mg/kg, po for 6 weeks; type: functional, organism-based
Outline: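 High-fat (60% fat) diet-induced obese male C57BL/6J mice, started at 5-6 weeks old and 22-25 g. Oral dosing for six weeks from a DMSO stock diluted into 5% gum acacia/normal saline (working DMSO <5%), against HFD vehicle controls. Cumulative body weight gain tracked over treatment, n=4-5, analysed by two-way ANOVA.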

`COc1ccc(-c2cc3cc(C4Nc5ccccc5C(=O)N4C)cc(C)c3oc2=O)cc1` (stereo not drawn) was tested. Which Activity [1] did it give?
The Activity was 36.97 mg/dL.

What about the Activity [2] of the same compound?
The Activity was 63 mg/dL.

What about the Activity [3] of the same compound?
Its Activity is 95.6 mg/dL.

And the Activity [4]?
The Activity was 13.01 g.

And the Activity [5]?
The Activity was 45.92 mg/dL.

And the Activity [6]?
Its Activity is 807.6 pg/mg.

What about the Activity [7] of the same compound?
The Activity was “Active”.

And the Activity [8]?
Its Activity is “inactive”.

And the Activity [9]?
The Activity was 23.16 g.

What about the Activity [10] of the same compound?
Its Activity is 10.4 mg/dL.

What about the Activity [11] of the same compound?
The Activity was 0.72 g.

How did the Activity [12] turn out when `C[C@H]1CNCCc2ccc(Cl)cc21` was run?
Its Activity is “Active”.

And the Activity [13]?
Its Activity is “Active”.

— ChEMBL document CHEMBL4152241, “Discovery of coumarin-dihydroquinazolinone analogs as niacin receptor 1 agonist with in-vivo anti-obesity efficacy” (Eur J Med Chem, 2018)
